Reference: ChEMBL document CHEMBL1153576, “Novel ureas and thioureas of 15-membered azalides with antibacterial activity against key respiratory pathogens” (Eur J Med Chem, 2009)
Converted amounts (≈) assume the structure as drawn.

What was measured:
Format in all cases: functional
Haemophilus influenzae = experiment: Antibacterial activity against Haemophilus influenzae ATCC 49247 after 16 to 22 hrs by broth dilution method
Method in brief: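 Microdilution trays following the CLSI standard, with two-fold serial dilutions in supplemented broth suited to H. influenzae. DMF stocks at 5 mg/ml. Inoculum prepared from a turbidity-adjusted direct colony suspension to about 5 × 10⁴ CFU/well final. Incubated at 35 °C for 16–22 h. MIC is the lowest concentration giving complete (99%) growth inhibition.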

Streptococcus pneumoniae [1] = experiment: Antibacterial activity against efflux-mediated macrolide-resistant Streptococcus pneumoniae after 16 to 22 hrs by broth microdilution method
Method in brief: (§1)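 Two-fold serial dilutions in microdilution trays, following the CLSI dilution standard for aerobic bacteria. Medium was Mueller–Hinton broth with 5% horse serum for streptococci. Stocks were made at 5 mg/ml in DMF. Inoculum came from a direct colony suspension adjusted by turbidity to about 5 × 10⁴ CFU/well final. Incubation was at 35 °C for 16–22 h. MIC is the lowest concentration completely inhibiting growth (99% inhibition).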

Streptococcus pneumoniae [2] = experiment: Antibacterial activity against erythromycin-susceptible Streptococcus pneumoniae after 16 to 22 hrs by broth microdilution method
Method in brief: (§2)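 Streptococci tested by CLSI broth microdilution in Mueller–Hinton broth with 5% horse serum, using two-fold serial dilutions. Compounds were dissolved in DMF at 5 mg/ml (stock). Inoculum was a turbidity-adjusted direct colony suspension giving about 5 × 10⁴ CFU/well. Trays were held at 35 °C for 16–22 h. MIC is the lowest concentration completely inhibiting growth (99%).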

Escherichia coli = experiment: Antibacterial activity against Escherichia coli ATCC 25922 after 16 to 22 hrs by broth dilution method
Method in brief: (§3)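 Broth microdilution per the CLSI approved standard (sixth edition), using two-fold serial dilutions of compound in Mueller–Hinton broth. Stocks at 5 mg/ml in DMF. Inoculum came from a direct colony suspension adjusted by turbidity to about 5 × 10⁴ CFU/well final. Trays were incubated at 35 °C for 16–22 h. MIC is the lowest concentration completely inhibiting growth (99% inhibition).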

Streptococcus pneumoniae [3] = experiment: Antibacterial activity against constitutive macrolide-lincosamide-streptogramin-resistant Streptococcus pneumoniae after 16 to 22 hrs by broth microdilution method; method in brief: as §1
Streptococcus pyogenes [4] = experiment: Antibacterial activity against inducible macrolide-lincosamide-streptogramin-resistant Streptococcus pyogenes 16 to 22 hrs by broth microdilution method; method in brief: as §1
Streptococcus pyogenes [5] = experiment: Antibacterial activity against efflux-mediated macrolide-resistance Streptococcus pyogenes after 16 to 22 hrs by broth microdilution method; method in brief: as §1
Staphylococcus aureus = experiment: Antibacterial activity against Staphylococcus aureus ATCC 29213 after 16 to 22 hrs by broth microdilution method; method in brief: as §3
Streptococcus pyogenes [6] = experiment: Antibacterial activity against erythromycin-susceptible Streptococcus pyogenes after 16 to 22 hrs by broth microdilution method; method in brief: as §2
Moraxella catarrhalis = experiment: Antibacterial activity against Moraxella catarrhalis ATCC 23246 after 16 to 22 hrs by broth dilution method; method in brief: as §3
Enterococcus faecalis = experiment: Antibacterial activity against Enterococcus faecalis ATCC 29212 after 16 to 22 hrs by broth dilution method; method in brief: as §3

Row | SMILES | MIC (Haemophilus influenzae) | MIC (Streptococcus pneumoniae [1]) | MIC (Streptococcus pneumoniae [2]) | MIC (Escherichia coli) | MIC (Streptococcus pneumoniae [3]) | MIC (Streptococcus pyogenes [4]) | MIC (Streptococcus pyogenes [5]) | MIC (Staphylococcus aureus) | MIC (Streptococcus pyogenes [6]) | MIC (Moraxella catarrhalis) | MIC (Enterococcus faecalis)
1 | CC[C@H]1OC(=O)[C@H](C)[C@@H](O[C@H]2C[C@@](C)(OC)[C@@H](O)[C@H](C)O2)[C@H](C)[C@@H](O[C@@H]2O[C@H](C)C[C@H](N(C)C)[C@H]2O)[C@](C)(O)C[C@@H](C)CN(CCCNC(=S)Nc2cccc3ccccc23)[C@H](C)[C@@H](O)[C@]1(C)O | 2 mg/L (≈ 2.05 µM) | 4 mg/L (≈ 4.09 µM) | ≤ 0.125 mg/L | 8 mg/L (≈ 8.19 µM) | > 64 mg/L | 4 mg/L (≈ 4.09 µM) | 4 mg/L (≈ 4.09 µM) | 1 mg/L (≈ 1.02 µM) | ≤ 0.125 mg/L | 1 mg/L (≈ 1.02 µM) | 8 mg/L (≈ 8.19 µM)
2 | CC[C@H]1OC(=O)[C@H](C)[C@@H](O[C@H]2C[C@@](C)(OC)[C@@H](O)[C@H](C)O2)[C@H](C)[C@@H](O[C@@H]2O[C@H](C)C[C@H](N(C)C)[C@H]2O)[C@](C)(O)C[C@@H](C)CN(CCCNC(=O)Nc2ccc3ccccc3c2)[C@H](C)[C@@H](O)[C@]1(C)O | 2 mg/L (≈ 2.08 µM) | 4 mg/L (≈ 4.16 µM) | ≤ 0.125 mg/L | 16 mg/L (≈ 16.6 µM) | 16 mg/L (≈ 16.6 µM) | 2 mg/L (≈ 2.08 µM) | 4 mg/L (≈ 4.16 µM) | 1 mg/L (≈ 1.04 µM) | ≤ 0.125 mg/L | 0.25 mg/L (≈ 0.26 µM) | 8 mg/L (≈ 8.32 µM)
3 | CC[C@H]1OC(=O)[C@H](C)[C@@H](O[C@H]2C[C@@](C)(OC)[C@@H](O)[C@H](C)O2)[C@H](C)[C@@H](O[C@@H]2O[C@H](C)C[C@H](N(C)C)[C@H]2O)[C@](C)(O)C[C@@H](C)CN(CCCNC(=O)NC(C)C)[C@H](C)[C@@H](O)[C@]1(C)O | 16 mg/L (≈ 18.2 µM) | 32 mg/L (≈ 36.5 µM) | ≤ 0.125 mg/L | 16 mg/L (≈ 18.2 µM) | > 64 mg/L | 8 mg/L (≈ 9.12 µM) | 32 mg/L (≈ 36.5 µM) | 2 mg/L (≈ 2.28 µM) | ≤ 0.125 mg/L | 1 mg/L (≈ 1.14 µM) | 32 mg/L (≈ 36.5 µM)
4 | CC[C@H]1OC(=O)[C@H](C)[C@@H](O[C@H]2C[C@@](C)(OC)[C@@H](O)[C@H](C)O2)[C@H](C)[C@@H](O[C@@H]2O[C@H](C)C[C@H](N(C)C)[C@H]2O)[C@](C)(O)C[C@@H](C)CN(CCCN(CCC#N)C(=O)NCCc2ccccc2)[C@H](C)[C@@H](O)[C@]1(C)O | 32 mg/L (≈ 32.2 µM) | 64 mg/L (≈ 64.5 µM) | ≤ 0.125 mg/L | > 64 mg/L | > 64 mg/L | 32 mg/L (≈ 32.2 µM) | 64 mg/L (≈ 64.5 µM) | 4 mg/L (≈ 4.03 µM) | ≤ 0.125 mg/L | 16 mg/L (≈ 16.1 µM) | 64 mg/L (≈ 64.5 µM)
5 | CC[C@H]1OC(=O)[C@H](C)[C@@H](O[C@H]2C[C@@](C)(OC)[C@@H](O)[C@H](C)O2)[C@H](C)[C@@H](O[C@@H]2O[C@H](C)C[C@H](N(C)C)[C@H]2O)[C@](C)(O)C[C@@H](C)CN(CCCNC(=O)NCCc2ccccc2)[C@H](C)[C@@H](O)[C@]1(C)O | 16 mg/L (≈ 17 µM) | 32 mg/L (≈ 34.1 µM) | ≤ 0.125 mg/L | 16 mg/L (≈ 17 µM) | > 64 mg/L | 8 mg/L (≈ 8.52 µM) | 32 mg/L (≈ 34.1 µM) | 1 mg/L (≈ 1.06 µM) | ≤ 0.125 mg/L | 2 mg/L (≈ 2.13 µM) | 16 mg/L (≈ 17 µM)
6 | CC[C@H]1OC(=O)[C@H](C)[C@@H](O[C@H]2C[C@@](C)(OC)[C@@H](O)[C@H](C)O2)[C@H](C)[C@@H](O[C@@H]2O[C@H](C)C[C@H](N(C)C)[C@H]2O)[C@](C)(O)C[C@@H](C)CN(CCCN(CCC#N)C(=O)NCc2ccccc2)[C@H](C)[C@@H](O)[C@]1(C)O | 4 mg/L (≈ 4.09 µM) | 16 mg/L (≈ 16.4 µM) | ≤ 0.125 mg/L | 8 mg/L (≈ 8.18 µM) | 64 mg/L (≈ 65.4 µM) | 16 mg/L (≈ 16.4 µM) | 8 mg/L (≈ 8.18 µM) | 2 mg/L (≈ 2.04 µM) | ≤ 0.125 mg/L | 0.5 mg/L (≈ 0.511 µM) | 32 mg/L (≈ 32.7 µM)
7 | CC[C@H]1OC(=O)[C@H](C)[C@@H](O[C@H]2C[C@@](C)(OC)[C@@H](O)[C@H](C)O2)[C@H](C)[C@@H](O[C@@H]2O[C@H](C)C[C@H](N(C)C)[C@H]2O)[C@](C)(O)C[C@@H](C)CN(CCCNC(=S)NCCCc2ccccc2)[C@H](C)[C@@H](O)[C@]1(C)O | 2 mg/L (≈ 2.06 µM) | 8 mg/L (≈ 8.25 µM) | ≤ 0.125 mg/L | 16 mg/L (≈ 16.5 µM) | > 64 mg/L | 4 mg/L (≈ 4.13 µM) | 4 mg/L (≈ 4.13 µM) | 0.5 mg/L (≈ 0.516 µM) | ≤ 0.125 mg/L | 1 mg/L (≈ 1.03 µM) | 16 mg/L (≈ 16.5 µM)
8 | CC[C@H]1OC(=O)[C@H](C)[C@@H](O[C@H]2C[C@@](C)(OC)[C@@H](O)[C@H](C)O2)[C@H](C)[C@@H](O[C@@H]2O[C@H](C)C[C@H](N(C)C)[C@H]2O)[C@](C)(O)C[C@@H](C)CN(CCCNC(=O)NC(C)c2cccc3ccccc23)[C@H](C)[C@@H](O)[C@]1(C)O (stereo partly drawn) | 2 mg/L (≈ 2.02 µM) | 16 mg/L (≈ 16.2 µM) | ≤ 0.125 mg/L | 32 mg/L (≈ 32.3 µM) | 16 mg/L (≈ 16.2 µM) | 2 mg/L (≈ 2.02 µM) | 8 mg/L (≈ 8.09 µM) | 1 mg/L (≈ 1.01 µM) | ≤ 0.125 mg/L | 0.25 mg/L (≈ 0.253 µM) | 8 mg/L (≈ 8.09 µM)
